# Assay outcomes deposited in PubChem by several laboratories.
# HNF4A DNA FP: change in binding of human HNF4A to DNA, primary screen, biochemical, fluorescence polarization, FITC-DNA. 1 h. activity change, % at 10 µM. 360,000 compounds, 0.3% hits. AID 1224865, 2016; in the data active = activity change above about 30%, passing the limit was not always enough
# CRFBP-R2 block: antagonists of CRF-BP/CRF-R2 complex, primary screen, cell-based, HEK293, calcium dye fluorescence, uHTS; CRF-induced calcium fluorescence; inhibition, % at 11.8 µM; 350,000 compounds, 0.59% hits;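 active = inhibition of the ligand-induced calcium signal above about 50% at the single tested concentration, limit read from the data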
# CSN inh: inhibitors of CSN-mediated cullin deneddylation, primary screen, biochemical, fluorescence polarization, uHTS; COP9 signalosome complex subunit 5 (Homo sapiens), Q92905; Purified CSN, SCF-Nedd8-OG deneddylation; inhibition, % at 12.5 µM; 360,000 compounds, 0.38% hits; AID 651999, 2013;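 active = pattern-corrected inhibition above about 35%, with an unprinted fluorescence ratio check between 0.5 and 1.5, limit read from the data, passing the limit was not always enough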;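 note: 0% = enzyme with substrate and 100% = substrate without enzyme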
# Target sequence (Q92905 whole entry, looked up, one chain of several): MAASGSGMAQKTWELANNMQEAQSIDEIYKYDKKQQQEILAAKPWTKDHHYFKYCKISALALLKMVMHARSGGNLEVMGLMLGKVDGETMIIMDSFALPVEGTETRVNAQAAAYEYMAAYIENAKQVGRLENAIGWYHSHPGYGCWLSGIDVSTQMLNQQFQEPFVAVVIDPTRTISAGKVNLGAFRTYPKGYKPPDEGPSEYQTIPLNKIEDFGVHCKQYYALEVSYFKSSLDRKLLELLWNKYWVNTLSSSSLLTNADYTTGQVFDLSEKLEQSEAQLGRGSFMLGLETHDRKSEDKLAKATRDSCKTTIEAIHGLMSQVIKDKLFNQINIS
#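 Assay system: HEK293T-derived human Csn5 enzyme; quantity: 0.24 nM enzyme; medium: Tris/NaCl/DTT buffer, pH 7.5; also added: substrate SCFSkp2-Nedd8OG, 10 nM; doses: 12.5 µM compound; schedule: 90 min reaction at room temperature; signal: FP; read-out: % inhibition of substrate cleavage by Csn5; benchmarks: substrate-only high control, full reaction low control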
# Rpn11 block: Rpn11 (PSMD14) deubiquitinase inhibitors, primary screen, biochemical, fluorescence polarization, uHTS; calls only at 20 µM; 360,000 compounds, 0.59% hits; human 26S proteasome, Ub4-pepOG fluorescence polarization; 20S core pre-blocked with epoxomicin; 26S proteasome non-ATPase regulatory subunit 14 (Homo sapiens), O00487;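 active = inhibition at 20 µM, scaled to each plate's controls, above about 33%, limit read from the data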
# CRFBP-R2 agonist: agonists of CRF-BP/CRF-R2 complex, primary screen, cell-based, HEK293, calcium dye fluorescence, uHTS; CRF-binding protein / CRF receptor 2 complex (human); 350,000 compounds, 0.46% hits; activation, % at 13.2 µM; calcium dye fluorescence (FLIPR); percent of saturating CRF peptide response; AID 588473, 2011;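 active = activation of at least 50%, plus an integration ratio under a set limit after plate pattern correction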;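 note: plate controls were neutral control wells without compound for no effect and CRF at EC100 for full effect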
# TPT1 inh: Candida albicans TPT1 enzyme inhibitors, primary screen, biochemical, fluorescence polarization; tRNA 2'-phosphotransferase TPT1 (Candida albicans SC5314); recombinant caTPT1, FP RNA substrate dephosphorylation; inhibition, % at 5 µM; 300,000 compounds, 0.81% hits;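 active = inhibition above the mean of all tested compounds plus 3 SD, set per screening campaign, cut at about 24% in these data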;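 note: plate controls were DMSO alone for no effect and ferristatin control at 100 nM for full effect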
# caTPT1 confirm: Candida albicans TPT1 inhibitors, confirmation, biochemical, fluorescence polarization, triplicate; shares compounds with TPT1 inh; recombinant caTPT1, RNase T1 coupled; inhibition, % at 5 µM; 2,400 compounds, 74% hits; AID 2149, 2009;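 active = inhibition above the primary screen limit, the mean inhibition of all tested compounds plus 3 SD, cut at about 25% in these data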
# RNase T1 inh: RNase T1 inhibitors, counter-screen for TPT1 inhibitor project, biochemical, fluorescence polarization. RNase T1 cleavage, 1536-well. AID 2153, 2009. 2,400 compounds, 83% hits. inhibition, % at 5 µM. shares compounds with TPT1 inh;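 active = inhibition above the solvent-only control well mean plus 3 SD, limit set per screening run, cut at about 23% in these data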;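 note: plate controls were DMSO wells with enzyme for no effect and wells without RNase T1 for full effect; inhibitors block cleavage so intact labeled substrate keeps polarization high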
# Target sequence (P00651 whole entry, looked up): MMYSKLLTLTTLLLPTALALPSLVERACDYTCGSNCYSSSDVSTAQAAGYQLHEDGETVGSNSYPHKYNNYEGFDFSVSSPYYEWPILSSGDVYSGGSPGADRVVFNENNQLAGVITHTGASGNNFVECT
# Rpn11 confirm: Rpn11 (PSMD14) deubiquitinase inhibitors, confirmation, biochemical, fluorescence polarization, single concentration. purified human 26S proteasome, Ub4-pepOG fluorescence polarization; proteasome pretreated with epoxomicin. shares compounds with Rpn11 block. inhibition, % at 20 µM. AID 602318, 2012. 1,900 compounds, 29% hits
# MMP-2 inh: MMP-2 enzyme inhibition, confirmation, counter-screen for RPN11 inhibitor project, biochemical, fluorescence, single concentration. shares compounds with Rpn11 block. recombinant MMP-2, FRET peptide cleavage fluorescence. inhibition, % at 20 µM. 1,900 compounds, 4% hits. AID 602330, 2012;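 note: human MMP-2 activated beforehand with APMA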
# Thrombin inh: bovine thrombin protease inhibition, confirmation, counter-screen for Rpn11 inhibitor project, biochemical, fluorescence polarization, single concentration; shares compounds with Rpn11 block; bovine thrombin cleavage of Ub4-pepOG; inhibition, % at 20 µM; 1,900 compounds, 13% hits; AID 602333, 2012;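 active = mean inhibition at least 40% at 20 µM, or signal 3 deviations below plate average, so some actives read negative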;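 note: plate controls were thrombin with DMSO for no effect and buffer wells lacking thrombin for full effect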
# HNF4a DNA conf: change in HNF4A binding to DNA, retest, confirmation, biochemical, fluorescence polarization, FITC-DNA; shares compounds with HNF4A DNA FP; 1 h; activity change, % at 12.5 µM; 210 compounds, 99% hits; AID 1224897, 2016; call rule not given here
# * marks the source's active call; other numbers are inactive results; i = inactive; · = no result shown; + = active, no number. Only some compounds are listed: those with a hit (about 2.3% of all), similar ones and a draw of the others. Cut-off read from the data, not from the text of the source, unless noted: active = inhibition above about 40%; inactive = the rest.
SMILES,HNF4A DNA FP,CRFBP-R2 block,CSN inh,Rpn11 block,CRFBP-R2 agonist,TPT1 inh,Rpn11 confirm,MMP-2 inh,Thrombin inh,others
CN1CCc2c(sc(NC(=O)c3ccc(S(=O)(=O)N4CCCC4)cc3)c2C(N)=O)C1,35.5*,-36.3,13.9,·,28.2,115.9*,·,·,·,caTPT1 confirm=132.8*;RNase T1 inh=133.7*;HNF4a DNA conf=32.1*
COC(=O)C1C2C=CC(C3CC23)C1C(=O)OCC(=O)c1ccc(OC)cc1 (stereo unspecified),4.9,-0.1,7.5,i,1.9,2.1,·,·,·,
O=C(Nc1ccc2oc(-c3ccncc3)nc2c1)c1ccc2c(c1)OCO2,65.6*,2.2,111.2*,+,-1.2,0.7,6.0,i,-0.2,HNF4a DNA conf=168.8*
O=C(N/N=C/c1cc([N+](=O)[O-])ccc1O)c1cc(-c2ccccc2)nc2ccccc12,3.8,6.4,5.5,+,-1.1,3.0,42.6*,23.9,-7.3,
Cc1cn(CC2COC(C)(C)O2)c(=O)[nH]c1=O (stereo unspecified),1.9,8.0,-1.4,i,-1.3,0.3,·,·,·,
O=C(Nc1ccccc1)C1=C[C@@H](c2csc3ccccc23)C[C@@H](OCc2ccc(CO)cc2)O1,3.6,0.1,-3.5,i,5.0,-2.2,·,·,·,
O=C1N/C(=C/c2ccc(N3CCCC3)cc2)C(=O)N1c1ccccc1,16.0,-25.4,8.7,+,20.8,34.5*,3.1,-19.7,-6.9,caTPT1 confirm=49.5*;RNase T1 inh=62.6*
CC(=O)Nc1ccc(OCC(O)Cn2cnc3ccccc32)cc1 (stereo unspecified),2.3,13.3,-3.1,i,-2.7,-2.2,·,·,·,
O=C1N=C(N2CCOCC2)S/C1=C/c1ccc(-c2ccc(F)cc2)o1,8.0,-6.2,5.8,i,-0.3,11.4,·,·,·,
Oc1ccccc1N=Nc1nc(-c2ccccc2)c(-c2ccccc2)[nH]1,22.8,-8.1,4.6,+,0.4,45.7*,22.7,10.4,20.1,caTPT1 confirm=57.9*;RNase T1 inh=69.0*
COc1ccc2c(/C=N/Nc3ccc(C(=O)O)cc3)c[nH]c2c1,52.3*,-4.0,5.6,·,3.8,55.9*,·,·,·,caTPT1 confirm=38.6*;RNase T1 inh=49.6*;HNF4a DNA conf=35.1*
COCCCn1c(=O)/c(=C/c2ccccc2OC(F)F)s/c1=C(\C#N)C(=O)NCCOC,12.8,0.0,33.0,+,-1.5,·,23.6,47.2*,-1.3,
O=C1CC2(CCN(C(=O)c3ccccc3F)CC2)Oc2ccccc21,-0.1,-2.2,-8.2,i,-0.1,-1.0,·,·,·,
Cc1ccccc1C(=O)/C=C1/SCC(=O)N1C,37.8*,-3.0,46.2*,+,0.1,26.8*,48.7*,0.1,35.5,caTPT1 confirm=23.5;RNase T1 inh=27.5*;HNF4a DNA conf=59.4*
O=C(N/N=C/c1cc2ccccc2nc1Cl)/C(=C/c1cccs1)NC(=O)c1ccccc1,46.6*,2.7,18.9,+,-2.8,10.0,18.9,-174.7,15.0,HNF4a DNA conf=49.7*
C=CCN1C(=O)/C(=C/c2ccc(O)cc2)S/C1=N/c1nccs1,44.6*,-73.0,43.5*,·,65.2*,72.7*,·,·,·,caTPT1 confirm=93.3*;RNase T1 inh=91.7*;HNF4a DNA conf=69.4*
COc1ccccc1N1C(=O)S/C(=C\c2ccc(C)s2)C1=O,43.1*,3.4,27.4,+,6.0,34.4*,56.8*,-28.2,21.8,caTPT1 confirm=38.0*;RNase T1 inh=53.4*;HNF4a DNA conf=76.0*
CCN(CC)C(=O)c1nc(-c2cccc3ccccc23)no1,-2.9,3.1,1.2,i,-2.3,·,·,·,·,
CC(=O)Nc1ccc(S(=O)(=O)NCc2nc(-c3cccc(C)c3)no2)cc1,62.4*,3.6,15.9,·,2.5,41.3*,·,·,·,caTPT1 confirm=72.7*;RNase T1 inh=80.0*;HNF4a DNA conf=63.9*
CCOc1ccc(-c2nnc(SCC(=O)N3CCNC3=O)o2)cc1,-3.8,-2.5,-2.6,i,0.1,·,·,·,·,
N#C/C(=C\Nc1ccc2cn[nH]c2c1)c1nc(-c2ccccc2)cs1,13.3,-3.1,2.7,i,-0.7,·,·,·,·,
CCOc1ccccc1NC(=O)C(OC(=O)c1ccc(NC(=O)CC#N)cc1)c1ccccc1 (stereo unspecified),11.9,-4.4,2.1,+,0.9,8.2,27.5,4.6,6.6,
COc1ccc(N=Nc2nc(-c3ccccc3)c(-c3ccccc3)[nH]2)cc1,19.9,0.8,9.7,+,1.3,31.4*,8.4,13.1,-6.5,caTPT1 confirm=43.4*;RNase T1 inh=56.5*
C=CCc1cc(/C=C2/NC(=S)NC2=O)cc(OC)c1O,10.3,-32.6,18.9,+,13.0,23.7,31.6,7.8,21.5,
CN1CCc2nc(NC(=O)c3cccc(S(=O)(=O)N4CCc5ccccc54)c3)sc2C1,49.8*,-21.9,41.1*,+,4.5,49.5*,4.5,10.8,-3.2,caTPT1 confirm=21.4;RNase T1 inh=29.1*
COc1ccccc1-n1c(=O)c(C#N)c(-c2ccc([N+](=O)[O-])cc2)c2cc(C(=O)c3cc(F)ccc3O)cnc21,2.3,18.5,7.8,i,0.4,1.4,·,·,·,
CCCCCCN1C=CC=C/C1=C\C=C(C#N)C#N,22.4,-62.0,7.9,+,42.5,61.2*,3.9,-4.9,11.3,caTPT1 confirm=73.0*;RNase T1 inh=84.0*
CC(C)(C)C(=O)/C=c1\[nH]c(=O)/c(=C\c2ccc(F)cc2)s1,4.5,-7.9,-2.5,i,1.9,3.6,·,·,·,
O=C(CSc1nnc(-c2ccccc2)o1)N1CCN(c2ccccc2)CC1,0.0,-1.4,-10.2,i,-3.4,1.4,·,·,·,
